Measurements taken from publication PMC3390238 (Science Translational Medicine, 2012).
Read-outs that look alike come from different tables or passages of the source. Positions of bridges follow the written chain, without caps; N, C: chain ends. Non-standard residues stand in square brackets, D forms with d. Residues, ends and D or L forms follow the SMILES beside them. hArg = N=C(N)NCCCC[C@H](N)C(=O)O; Mpa = O=C(O)CCS

How the values were obtained:
[1] = tested on: platelet adhesion/aggregation to collagen; experiment: Platelet adhesion/aggregation to collagen; assay type: cell-based, human
αIIbβ3 [2] = target: T1, αIIbβ3 (Homo sapiens, UniProt P05106+P08514); experiment: Platelet adhesion to immobilized fibrinogen screening assay; assay type: cell-based; conditions: for inhibition of platelet adhesion to fibrinogen: mean ± SD, five experiments
αIIbβ3 [3] = target: T1, αIIbβ3; experiment: ADP-induced platelet aggregation of platelet-rich plasma; assay type: cell-based
mouse platelets = experiment: ADP-induced mouse platelet aggregation; assay type: cell-based
rat platelets = experiment: ADP-induced rat platelet aggregation; assay type: cell-based
αVβ3 = αVβ3 (Homo sapiens, UniProt P05106+P06756); experiment: αVβ3-mediated HEK293 cell adhesion to vitronectin; assay type: cell-based
αIIbβ3 [4] = target: T1, αIIbβ3; experiment: αIIbβ3-mediated HEK293 cell adhesion to fibrinogen; assay type: cell-based; conditions: 100 μM; n = 4
[5] = target: αIIbβ3 ligand-induced binding sites (Homo sapiens, UniProt P05106+P08514); experiment: Induction of ligand-induced binding site; assay type: cell-based; conditions: for PMI-1 binding to platelets, % of amount bound in the presence of eptifibatide: αIIb LIBS mAb PMI-1, untreated 46 ± 5%; for PMI-1 binding to platelets, % of amount bound in the presence of eptifibatide / LIBS1 binding to platelets, % of amount bound in the presence of eptifibatide: eptifibatide = 100%; for AP5 binding to platelets, % of amount bound in the presence of eptifibatide: β3 LIBS mAb AP5, eptifibatide 10 μM = 100%, untreated 7 ± 3%; for LIBS1 binding to platelets, % of amount bound in the presence of eptifibatide: β3 LIBS mAb LIBS1, after 30 min, untreated 22 ± 3%
Procedure, shortened: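 Flow-based binding of LIBS mAbs to platelets: AP5 (β3 PSI domain), LIBS1 (β3 distal leg) and PMI-1 (αIIb). Net normalized fluorescence was expressed relative to platelets treated with eptifibatide, set as 100%. For AP5 the reference was eptifibatide 10 µM, 30 min at 22°C. Replicates: n=5 for AP5, n=4 for PMI-1.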

normal human platelets = experiment: Recruitment of αIIbβ3-dependent patient IgG to drug-pretreated platelets; assay type: cell-based; conditions: for recruitment of patient IgG to platelets: all 5 tirofiban samples and 13 of 15 eptifibatide samples
Procedure, shortened: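 Normal platelets were pretreated with test compound, then exposed to sera from patients with tirofiban- (5) or eptifibatide-induced (15) thrombocytopenia. Platelet-bound patient IgG was read as median MFI. Signals were compared with untreated control platelets and with eptifibatide-treated platelets.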

purified αIIbβ3 = purified αIIbβ3 (Homo sapiens, UniProt P05106+P08514); experiment: Negative stain EM of αIIbβ3 nanodiscs
αIIbβ3 headpiece [6] = target: T2, αIIbβ3 headpiece (Homo sapiens, UniProt P05106+P08514); experiment: Gel filtration of soluble αIIbβ3 headpiece; conditions: for reduction in αIIbβ3 headpiece elution volume: Superdex 200
Target sequence in this assay (P08514 32-652 limits assumed): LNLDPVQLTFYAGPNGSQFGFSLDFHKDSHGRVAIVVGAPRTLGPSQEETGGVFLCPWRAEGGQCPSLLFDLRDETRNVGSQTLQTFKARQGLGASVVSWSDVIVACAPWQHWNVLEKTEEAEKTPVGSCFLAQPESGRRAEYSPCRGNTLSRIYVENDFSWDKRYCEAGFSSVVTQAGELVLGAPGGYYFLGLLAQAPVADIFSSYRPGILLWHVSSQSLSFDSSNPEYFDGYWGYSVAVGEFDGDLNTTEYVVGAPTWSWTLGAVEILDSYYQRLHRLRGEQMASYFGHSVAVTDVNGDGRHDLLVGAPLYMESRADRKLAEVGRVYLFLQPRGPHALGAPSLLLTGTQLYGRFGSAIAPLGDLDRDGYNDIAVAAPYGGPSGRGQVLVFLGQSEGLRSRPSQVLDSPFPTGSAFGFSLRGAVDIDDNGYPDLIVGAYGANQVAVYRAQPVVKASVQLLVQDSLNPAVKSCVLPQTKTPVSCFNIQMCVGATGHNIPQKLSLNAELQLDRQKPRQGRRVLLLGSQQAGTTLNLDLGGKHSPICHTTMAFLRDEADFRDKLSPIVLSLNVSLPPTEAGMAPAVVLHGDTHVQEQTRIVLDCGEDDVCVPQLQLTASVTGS
Target sequence in this assay (P05106 27-498 limits assumed): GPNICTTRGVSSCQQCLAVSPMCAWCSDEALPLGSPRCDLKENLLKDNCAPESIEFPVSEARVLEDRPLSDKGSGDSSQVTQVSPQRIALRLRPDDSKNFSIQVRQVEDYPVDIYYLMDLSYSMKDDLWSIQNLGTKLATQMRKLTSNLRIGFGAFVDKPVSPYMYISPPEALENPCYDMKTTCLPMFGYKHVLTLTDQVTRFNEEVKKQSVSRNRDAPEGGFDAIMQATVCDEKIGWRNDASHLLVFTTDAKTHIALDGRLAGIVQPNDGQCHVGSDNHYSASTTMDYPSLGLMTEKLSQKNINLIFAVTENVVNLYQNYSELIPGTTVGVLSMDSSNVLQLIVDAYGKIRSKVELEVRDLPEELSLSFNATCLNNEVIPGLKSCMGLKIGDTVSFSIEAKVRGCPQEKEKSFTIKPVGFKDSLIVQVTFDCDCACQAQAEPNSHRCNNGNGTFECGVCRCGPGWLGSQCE

αIIbβ3 headpiece [7] = target: T2, αIIbβ3 headpiece; experiment: Dynamic light scattering of soluble αIIbβ3 headpiece
Target sequence in this assay (P08514 32-652 limits assumed): as the sequence (P08514 32-652 limits assumed) above
Target sequence in this assay (P05106 27-498 limits assumed): as the sequence (P05106 27-498 limits assumed) above

platelet αIIbβ3 = platelet αIIbβ3 (Homo sapiens, UniProt P05106+P08514); experiment: Priming assay: induction of fluorescent fibrinogen binding to platelets; assay type: cell-based; conditions: for incremental fibrinogen binding: one experiment
recombinant human αIIbβ3 = assay type: cell-based; conditions: going from 1 to 50 mM Mg2+
Procedure, shortened: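 CHO-K cells stably expressing human αIIbβ3 were preincubated ±test compound for 30 min at each Mg²⁺ level (1 to 50 mM) plus 1 mM Ca²⁺. They were then exposed to PAC-1 (5 µg/ml) with activating mAb PT25-2 (5 µg/ml) for 30 min at 25°C, stained with PE anti-mouse IgM on ice for 30 min, and analysed by flow cytometry. Read-out was % MFI with vs without drug (n=3); IC50 was compared across Mg²⁺ levels.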

αIIbβ3 [8] = target: T1, αIIbβ3; experiment: Platelet adhesion to fibrinogen at different Mg2+ concentrations; assay type: cell-based; conditions: for IC50: IC50, platelet adhesion to fibrinogen, 1 mM Ca2+, mean ± SD, three experiments
αIIbβ3 [9] = target: T1, αIIbβ3; experiment: Platelet aggregation induced by thrombin receptor–activating peptide; assay type: cell-based; conditions: 20 mM vs 1 mM Mg2+
αIIbβ3 [10] = conditions: 25.6 mg/kg; cited from earlier work
hαIIb/mβ3 = hαIIb/mβ3 (UniProt O54890+P08514); experiment: Aggregation of platelets from a mouse expressing human αIIb and mouse β3; assay type: cell-based
[11] = pKa by titration in water; assay type: physicochemical
αIIbβ3 headpiece [12] = target: T2, αIIbβ3 headpiece; experiment: X-ray crystallography of RUC-2–αIIbβ3 headpiece complex; conditions: determined by x-ray crystallography, PDB code 3T3M
[13] = 100 μM, first reactive eptifibatide-patient serum
[14] = read-out: inhibition of platelet adhesion to fibrinogen

T1 sequence (P08514 32-887 limits assumed): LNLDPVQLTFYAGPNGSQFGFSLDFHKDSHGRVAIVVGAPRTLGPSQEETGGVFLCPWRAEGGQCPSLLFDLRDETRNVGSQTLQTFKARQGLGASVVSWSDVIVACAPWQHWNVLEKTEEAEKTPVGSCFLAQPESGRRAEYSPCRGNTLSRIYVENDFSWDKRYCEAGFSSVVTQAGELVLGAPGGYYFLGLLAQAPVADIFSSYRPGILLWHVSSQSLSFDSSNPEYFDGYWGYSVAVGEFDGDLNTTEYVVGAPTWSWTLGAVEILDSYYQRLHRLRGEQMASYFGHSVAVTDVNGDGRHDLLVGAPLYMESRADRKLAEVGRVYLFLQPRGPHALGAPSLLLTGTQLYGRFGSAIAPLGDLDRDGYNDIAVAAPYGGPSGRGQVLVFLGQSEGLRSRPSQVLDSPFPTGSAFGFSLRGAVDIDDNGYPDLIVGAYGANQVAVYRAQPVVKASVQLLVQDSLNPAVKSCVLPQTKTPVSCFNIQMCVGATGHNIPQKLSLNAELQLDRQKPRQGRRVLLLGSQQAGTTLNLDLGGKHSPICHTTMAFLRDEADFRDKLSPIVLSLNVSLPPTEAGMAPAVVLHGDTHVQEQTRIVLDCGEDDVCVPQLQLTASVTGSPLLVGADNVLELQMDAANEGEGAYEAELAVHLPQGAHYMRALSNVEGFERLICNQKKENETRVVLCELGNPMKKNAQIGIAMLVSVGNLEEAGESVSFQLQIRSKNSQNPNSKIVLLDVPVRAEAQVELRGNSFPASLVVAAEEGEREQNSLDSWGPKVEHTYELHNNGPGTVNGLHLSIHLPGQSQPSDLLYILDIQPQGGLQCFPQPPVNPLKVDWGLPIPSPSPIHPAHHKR
T1 sequence (P08514 891-1039 partner limits assumed): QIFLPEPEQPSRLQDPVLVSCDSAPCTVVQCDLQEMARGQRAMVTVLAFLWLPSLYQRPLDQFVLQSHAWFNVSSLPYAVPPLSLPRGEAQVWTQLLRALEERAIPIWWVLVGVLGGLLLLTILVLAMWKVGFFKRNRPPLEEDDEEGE
T1 sequence (P05106 27-788): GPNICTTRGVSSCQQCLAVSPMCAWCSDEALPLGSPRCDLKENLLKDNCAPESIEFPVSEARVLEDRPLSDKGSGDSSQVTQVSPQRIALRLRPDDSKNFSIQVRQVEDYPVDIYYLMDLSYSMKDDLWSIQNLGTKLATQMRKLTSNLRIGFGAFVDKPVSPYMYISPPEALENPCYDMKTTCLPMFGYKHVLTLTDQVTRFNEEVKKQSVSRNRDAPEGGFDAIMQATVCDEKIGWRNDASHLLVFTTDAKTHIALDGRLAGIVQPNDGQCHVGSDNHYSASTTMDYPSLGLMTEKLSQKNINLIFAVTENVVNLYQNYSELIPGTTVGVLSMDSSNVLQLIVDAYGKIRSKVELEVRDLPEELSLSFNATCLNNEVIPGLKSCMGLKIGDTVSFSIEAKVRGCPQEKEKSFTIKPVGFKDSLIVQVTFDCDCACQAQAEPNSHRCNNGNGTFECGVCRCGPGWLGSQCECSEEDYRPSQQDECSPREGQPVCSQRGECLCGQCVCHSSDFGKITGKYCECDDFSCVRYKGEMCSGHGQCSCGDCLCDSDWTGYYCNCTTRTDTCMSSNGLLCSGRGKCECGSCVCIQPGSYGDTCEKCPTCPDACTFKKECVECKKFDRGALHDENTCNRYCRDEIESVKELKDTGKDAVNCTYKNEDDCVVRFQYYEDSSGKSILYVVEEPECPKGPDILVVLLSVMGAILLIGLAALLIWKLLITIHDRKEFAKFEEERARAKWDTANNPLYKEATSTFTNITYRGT
Sequence of platelet αIIbβ3 (P08514 32-887 limits assumed): as the sequence (P08514 32-887 limits assumed) above
Sequence of platelet αIIbβ3 (P08514 891-1039 partner limits assumed): as the sequence (P08514 891-1039 partner limits assumed) above
Sequence of platelet αIIbβ3 (P05106 27-788): as the sequence (P05106 27-788) above

10E5: anti-αIIbβ3 (αIIbβ3-specific) mAb
inhibition of platelet adhesion/aggregation to collagen ([1]; mAb, concentration not given): ~ 30%

CCc1nn2c(=O)cc(N3CCNCC3)nc2s1 [RUC-1, reference compound]
inhibition of platelet adhesion to fibrinogen (αIIbβ3 [2]; 10 μM): 22 ± 8% | inhibition of platelet adhesion to fibrinogen (αIIbβ3 [2]; 30 μM): 38 ± 10% | inhibition of platelet adhesion to fibrinogen (αIIbβ3 [2]; 100 μM): 70 ± 15% | inhibition of human platelet aggregation (αIIbβ3 [3]; 100 μM): nearly completely inhibited | IC50 (αIIbβ3 [3]; read-out: IC50, ADP-induced platelet aggregation, citrated PRP, ADP 5 μM, initial slope): 9700 ± 1000 nM | inhibition of mouse platelet aggregation induced by ADP (mouse platelets; 100 μM): did not inhibit | inhibition of rat platelet aggregation induced by ADP (rat platelets; 100 μM): did not inhibit | inhibition of adhesion of HEK293 cells expressing αVβ3 to vitronectin (αVβ3; 100 μM, n = 4): 5 ± 7% | inhibition of adhesion of HEK293 cells expressing αIIbβ3 to fibrinogen (αIIbβ3 [4]): 55 ± 5% | PMI-1 binding to platelets, % of amount bound in the presence of eptifibatide [5]: 73 ± 9% | AP5 binding to platelets, % of amount bound in the presence of eptifibatide [5]: 10 ± 4% | LIBS1 binding to platelets, % of amount bound in the presence of eptifibatide [5]: 18 ± 2% | recruitment of patient IgG to platelets (normal human platelets; 100 μM): Neither RUC-1 nor RUC-2 induced recruitment of patient IgG | MFI increase as % of value with eptifibatide-treated platelets (normal human platelets; [13]): 13% | median MFI relative to control platelets (normal human platelets; [13]): 6.8 times | recognition of pretreated platelets by patient serum (normal human platelets; 100 μM, second reactive eptifibatide-patient serum): but not RUC-1 | shift of NIL value distribution of αIIbβ3 nanodiscs (purified αIIbβ3; up to 100 μM, P = 0.23): neither RUC-1 at concentrations up to 100 μM nor RUC-2 at concentrations up to 10 μM produced a significant shift | increase in Stokes radius, gel filtration (αIIbβ3 headpiece [6]; 500 μM (near-saturating)): little or no increases | reduction in αIIbβ3 headpiece elution volume (αIIbβ3 headpiece [6]; 500 μM (near-saturating)): 0.03 mL | increase in Stokes radius, DLS (αIIbβ3 headpiece [7]; 500 μM (near-saturating)): 0.08 nm | incremental fibrinogen binding (platelet αIIbβ3; 100 μM): 2% | increase of IC50 for PAC-1 binding (recombinant human αIIbβ3): ~ 6% | increase in IC50 at higher Mg2+ concentrations, platelet adhesion to fibrinogen (αIIbβ3 [8]; compared with RUC-2): Neither RUC-1 nor tirofiban showed a comparable increase in IC50 | inhibitory effect on SFLLRN-induced platelet aggregation (αIIbβ3 [9]; 100 μM): much less evident | antithrombotic effects in murine models in large and small blood vessels (αIIbβ3 [10]): has antithrombotic effects

NCC(=O)Nc1cccc(-c2nn3c(=O)cc(N4CCNCC4)nc3s2)c1 [RUC-2, 2-amino-N-(3-(5-oxo-7-(piperazin-1-yl)-5H-[1,3,4]thiadiazolo[3,2-a]pyrimidin-2-yl)phenyl)acetamide]
αIIbβ3-dependent platelet adhesion to fibrinogen in a screening assay (αIIbβ3 [2]): RUC-2 inhibited αIIbβ3-dependent platelet adhesion to fibrinogen in a screening assay and αIIbβ3-dependent platelet aggregation. It was found to bind to the target via x-ray crystallography (PDB code 3T3M). | inhibition at 10 µM (αIIbβ3 [2]; [14]): 66 ± 10% | inhibition at 30 µM (αIIbβ3 [2]; [14]): 80 ± 13% | inhibition at 100 µM (αIIbβ3 [2]; [14]): 83 ± 7% | IC50 (αIIbβ3 [3]): 220 nM | αIIbβ3-dependent platelet aggregation (αIIbβ3 [3]): RUC-2 inhibited αIIbβ3-dependent platelet adhesion to fibrinogen in a screening assay and αIIbβ3-dependent platelet aggregation. It was found to bind to the target via x-ray crystallography (PDB code 3T3M). | inhibition of human platelet aggregation (αIIbβ3 [3]; 1 μM): nearly completely inhibited | inhibition of mouse platelet aggregation induced by ADP (mouse platelets; 1 μM): did not inhibit | inhibition of rat platelet aggregation induced by ADP (rat platelets; 1 μM): did not inhibit | inhibition of aggregation of hαIIb/mβ3 mouse platelets (hαIIb/mβ3): essentially completely inhibited | inhibition of platelet adhesion/aggregation to collagen ([1]; 1 to 100 μM): ~ 30% | further inhibition of adhesion/aggregation to collagen ([1]; RUC-2 combined with anti-αIIbβ3 antibody 10E5): did not further inhibit | platelet adhesion to collagen, microscopic analysis ([1]; decreased recruitment of additional platelets to adherent platelets): did not decrease platelet adhesion to collagen | effect on αVβ3-mediated cell adhesion to vitronectin (αVβ3): RUC-2 had minimal effect on αVβ3-mediated cell adhesion to vitronectin. | PMI-1 binding to platelets, % of amount bound in the presence of eptifibatide [5]: 82 ± 13% | AP5 binding to platelets, % of amount bound in the presence of eptifibatide [5]: 18 ± 5% | LIBS1 binding to platelets, % of amount bound in the presence of eptifibatide [5]: 21 ± 3% | recruitment of patient IgG to platelets (normal human platelets; 3.9 μM): Neither RUC-1 nor RUC-2 induced recruitment of patient IgG | MFI increase as % of value with eptifibatide-treated platelets (normal human platelets; 3.9 μM, first reactive eptifibatide-patient serum): 8% | increase in Stokes radius, gel filtration (αIIbβ3 headpiece [6]; 100 μM (near-saturating)): little or no increases | reduction in αIIbβ3 headpiece elution volume (αIIbβ3 headpiece [6]; 100 μM (near-saturating)): 0.07 mL | increase in Stokes radius, DLS (αIIbβ3 headpiece [7]; 100 μM (near-saturating)): 0.16 nm | incremental fibrinogen binding (platelet αIIbβ3; 1 μM): did not produce any incremental binding | fibrinogen binding to platelets (priming) (platelet αIIbβ3; 5 μM): did not increase the fibrinogen binding | reduction in affinity (PAC-1 binding) (recombinant human αIIbβ3): ~75% | increase of IC50 for PAC-1 binding (recombinant human αIIbβ3; 1 mM Ca2+, activating mAb PT25-2): ~ 3.9 fold | IC50 (αIIbβ3 [8]; 1 mM Mg2+): 290 ± 100 nM | IC50 (αIIbβ3 [8]; 20 mM Mg2+): 910 ± 210 nM | IC50 (αIIbβ3 [8]; 50 mM Mg2+): 1300 ± 350 nM | decrease in affinity, platelet adhesion to fibrinogen (αIIbβ3 [8]; going from 1 to 50 mM Mg2+): ~ 80% | increase in IC50, platelet adhesion to fibrinogen (αIIbβ3 [8]; going from 1 to 50 mM Mg2+): ~ 4.5 fold | inhibitory effect on SFLLRN-induced platelet aggregation (αIIbβ3 [9]; 1 μM): clearly attenuated | pKa ([11]; pKa 1 (primary amine)): 6.41 | pKa ([11]; pKa 2 (piperazine nitrogen)): 8.08 | mechanism of inhibition (αIIbβ3 headpiece [12]): Orthosteric inhibition at the RGD binding domain as determined by x-ray crystallography

N=C(N)NCCCC[C@@H]1NC(=O)CCSSC[C@@H](C(N)=O)NC(=O)[C@@H]2CCCN2C(=O)[C@H](Cc2c[nH]c3ccccc23)NC(=O)[C@H](CC(=O)O)NC(=O)CNC1=O [eptifibatide] ([Mpa][hArg]GDWPC-NH2; disulfide 1-7 (inferred))
shift of NIL value distribution of αIIbβ3 nanodiscs (purified αIIbβ3; dose-dependent, P < 0.001): shifted the distribution in a dose-dependent manner | incremental fibrinogen binding (platelet αIIbβ3; 1 μM): 34%

CCCCS(=O)(=O)N[C@@H](Cc1ccc(OCCCCC2CCNCC2)cc1)C(=O)O [tirofiban]
inhibition at 10 µM (αIIbβ3 [2]; [14]): 87 ± 9% | recruitment of patient IgG (normal human platelets; the two eptifibatide-treated patient samples reactive with RUC compounds): able to recruit patient IgG | increase in Stokes radius, gel filtration (αIIbβ3 headpiece [6]; 56 μM (near-saturating)): 0.4 nm | reduction in αIIbβ3 headpiece elution volume (αIIbβ3 headpiece [6]; 56 μM (near-saturating)): 0.38 mL | increase in Stokes radius, DLS (αIIbβ3 headpiece [7]; 56 μM (near-saturating)): 0.45 nm | incremental fibrinogen binding (platelet αIIbβ3; 0.5 μM): 17% | change of IC50 for PAC-1 binding (recombinant human αIIbβ3): completely unchanged

RGDS
incremental fibrinogen binding (platelet αIIbβ3; 100 μM): 36%
